What was measured:
J774 [1] = assay: Antiinflammatory activity in mouse J774 cells assessed as inhibition of LPS-induced COX-2 protein expression at 10 uM by Western blot
J774 [2] = assay: Antiinflammatory activity in mouse J774 cells assessed as inhibition of LPS-induced NO production at 100 uM by Griess reaction; type: functional
Procedure, shortened: (§1)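 Confluent J774 macrophages, grown 72 h in 24-well plates, were stimulated with LPS in fresh medium containing compound. Nitrite was quantified against a sodium nitrite standard. Results were given as % inhibition versus LPS alone, mean ± S.E.M.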

J774 [3] = assay: Inhibition of LPS-stimulated iNOS protein expression in mouse J774 cells at 100 uM by Western blot analysis
J774 [4] = assay: Antiinflammatory activity in mouse J774 cells assessed as inhibition of LPS-induced COX-2 protein expression at 100 uM by Western blot
J774 [5] = assay: Inhibition of LPS-stimulated IL-6 production in mouse J774 cells at 10 uM by ELISA
J774 [6] = assay: Antiinflammatory activity in mouse J774 cells assessed as inhibition of LPS-induced NO production at 10 uM by Griess reaction; type: functional
Procedure, shortened: as §1

J774 [7] = assay: Inhibition of LPS-stimulated iNOS protein expression in mouse J774 cells at 10 uM by Western blot analysis
J774 [8] = assay: Cytotoxicity against mouse J774 cells at 100 uM by XTT assay; type: cell-based; details: j774, 100 µM
Procedure, shortened: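 Confluent J774 monolayers were exposed to compound under the same conditions as the anti-inflammatory assays. Viability was read as mitochondrial dehydrogenase reduction of XTT to formazan.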

J774 [9] = assay: Inhibition of LPS-stimulated IL-6 production in mouse J774 cells at 100 uM by ELISA
[10] = molecular target: Transcription factor p65 (Mus musculus) (UniProt Q04207); assay: Inhibition of NF-kB p65 nuclear translocation in LPS-stimulated mouse J774 cells at 100 uM by Western blot analysis; type: cell-based
Chain of Transcription factor p65 (Mus musculus) (Q04207 whole entry): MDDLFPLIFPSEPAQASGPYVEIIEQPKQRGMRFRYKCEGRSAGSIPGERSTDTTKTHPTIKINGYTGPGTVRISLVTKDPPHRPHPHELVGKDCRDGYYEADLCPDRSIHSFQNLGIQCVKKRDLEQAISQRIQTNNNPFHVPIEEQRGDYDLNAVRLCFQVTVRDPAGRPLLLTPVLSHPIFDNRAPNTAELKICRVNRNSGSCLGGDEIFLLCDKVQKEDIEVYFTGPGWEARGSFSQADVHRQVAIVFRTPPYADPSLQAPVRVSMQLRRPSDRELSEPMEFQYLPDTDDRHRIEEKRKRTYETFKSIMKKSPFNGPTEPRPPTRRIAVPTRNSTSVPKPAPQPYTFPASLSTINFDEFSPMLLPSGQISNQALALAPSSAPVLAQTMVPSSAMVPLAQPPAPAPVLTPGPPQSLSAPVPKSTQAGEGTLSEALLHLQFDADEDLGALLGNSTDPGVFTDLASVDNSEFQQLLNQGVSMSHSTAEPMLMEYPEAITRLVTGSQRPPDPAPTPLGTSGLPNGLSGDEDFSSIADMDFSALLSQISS
Procedure, shortened: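 J774 murine macrophages were grown in DMEM glutamax-I with 10% heat-inactivated FBS and antibiotics for 72 h to confluence, then given compound with LPS in fresh medium. Nuclear extracts were made by hypotonic lysis followed by high-salt extraction of the nuclei. 20 µg protein was run on 10% SDS-PAGE and blotted onto nitrocellulose. Blots were probed with anti-p65 and an HRP secondary antibody, and chemiluminescence was quantified. Results are mean ± SEM.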

[11] = molecular target: Transcription factor p65 (Mus musculus) (UniProt Q04207); assay: Inhibition of NF-kB p65 nuclear translocation in LPS-stimulated mouse J774 cells by Western blot analysis; type: cell-based; details: concentration not given here
Procedure, shortened: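 Nuclear extracts were prepared from LPS-treated J774 cells using hypotonic buffer A followed by high-salt buffer C (420 mM NaCl). Extract protein (20 µg) was run on 10% SDS-PAGE, blotted, and probed with anti-NF-κB p65 antibody, then detected by chemiluminescence.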

J774 [12] = assay: Inhibition of LPS-stimulated iNOS mRNA expression in mouse J774 cells by RT-PCR analysis; type: functional
Procedure, shortened: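 J774 cells were incubated for 3 h with LPS plus compound. Total RNA was extracted and reverse-transcribed, then run by real-time PCR for 40 cycles (95 °C 15 s / 60 °C 1 min), in duplicate. iNOS mRNA was quantified from a standard curve built with LPS-stimulated J774 RNA and normalised to GAPDH.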

CCCc1cc(=O)oc2cc(O)cc(C)c12
inhibition at 10 µM (J774 [1]): -6.8% | inhibition at 100 µM (J774 [2]): 62.5% | inhibition at 100 µM (J774 [3]): 87.8% | inhibition at 100 µM (J774 [4]): -45.6% | inhibition at 10 µM (J774 [5]): 12.2% | inhibition at 10 µM (J774 [6]): 38.5% | inhibition at 10 µM (J774 [7]): 7.8% | Activity (J774 [8]): Non-toxic | inhibition at 100 µM (J774 [9]): 54.3%

S=C(S)N1CCCC1 [PYRROLIDINE DITHIOCARBAMATE]
inhibition at 100 µM (J774 [3]): 97% | inhibition [10]: 95%

Cc1cc(O)cc2oc(=O)ccc12
inhibition at 10 µM (J774 [1]): -44.1% | inhibition at 100 µM (J774 [2]): 80% | inhibition at 100 µM (J774 [3]): 86.2% | inhibition at 100 µM (J774 [4]): -60.4% | inhibition at 10 µM (J774 [6]): 9.2% | inhibition at 10 µM (J774 [7]): 2.7% | Activity (J774 [8]): Non-toxic | inhibition at 100 µM (J774 [9]): 4.2%

Cc1cc(O)cc2oc(=O)cc(C)c12
inhibition at 10 µM (J774 [1]): -14.8% | inhibition at 100 µM (J774 [2]): 71% | inhibition at 100 µM (J774 [3]): 74.3% | inhibition at 100 µM (J774 [4]): -17.5% | inhibition at 10 µM (J774 [5]): 14.5% | inhibition at 10 µM (J774 [6]): -8.6% | inhibition at 10 µM (J774 [7]): -19.7% | Activity (J774 [8]): Non-toxic | inhibition at 100 µM (J774 [9]): 66.4%

O=c1cc(-c2ccccc2F)c2ccc(O)cc2o1
inhibition at 10 µM (J774 [1]): -34.7% | inhibition at 100 µM (J774 [2]): 87.5% | inhibition at 100 µM (J774 [3]): 95.4% | inhibition at 100 µM (J774 [4]): -16.6% | inhibition at 10 µM (J774 [5]): 0.3% | inhibition at 10 µM (J774 [6]): 50.4% | inhibition at 10 µM (J774 [7]): 48.8% | Activity (J774 [8]): Non-toxic | inhibition at 100 µM (J774 [9]): 92.7%

Cc1c(C)c2c(C)cc(O)cc2oc1=O
inhibition at 10 µM (J774 [1]): -31.7% | inhibition at 100 µM (J774 [2]): 92.4% | inhibition at 100 µM (J774 [3]): 94.7% | inhibition at 100 µM (J774 [4]): 11.1% | inhibition at 10 µM (J774 [6]): 51.8% | inhibition at 10 µM (J774 [7]): 49.6% | inhibition [11]: 65% | Activity (J774 [8]): Non-toxic | inhibition at 100 µM (J774 [9]): 92.2% | inhibition (INH) (J774 [12]): 50%

CCc1c(C)c2ccc(O)c(C)c2oc1=O
inhibition at 10 µM (J774 [1]): -36.8% | inhibition at 100 µM (J774 [2]): 87% | inhibition at 100 µM (J774 [3]): 65.2% | inhibition at 100 µM (J774 [4]): 21% | inhibition at 10 µM (J774 [5]): 26.1% | inhibition at 10 µM (J774 [6]): 46.5% | inhibition at 10 µM (J774 [7]): 18.9% | Activity (J774 [8]): Non-toxic | inhibition at 100 µM (J774 [9]): 94.9%

COc1c(O)ccc2c(-c3ccccc3)cc(=O)oc12
inhibition at 10 µM (J774 [1]): -59.1% | inhibition at 100 µM (J774 [2]): 81.8% | inhibition at 100 µM (J774 [3]): 84.6% | inhibition at 100 µM (J774 [4]): -34.7% | inhibition at 10 µM (J774 [6]): 71.5% | inhibition at 10 µM (J774 [7]): 55.9% | Activity (J774 [8]): Non-toxic | inhibition at 100 µM (J774 [9]): 46.9%

Cc1cc(=O)oc2cc(O)ccc12 [HYMECROMONE]
inhibition at 10 µM (J774 [1]): 3.2% | inhibition at 100 µM (J774 [2]): 42.9% | inhibition at 100 µM (J774 [3]): 61.8% | inhibition at 100 µM (J774 [4]): 22.7% | inhibition at 10 µM (J774 [5]): 4.6% | inhibition at 10 µM (J774 [6]): -14.2% | inhibition at 10 µM (J774 [7]): 22.1% | Activity (J774 [8]): Non-toxic | inhibition at 100 µM (J774 [9]): 44.1%

CCCc1cc(=O)oc2cc(O)ccc12
inhibition at 10 µM (J774 [1]): -11.1% | inhibition at 100 µM (J774 [2]): 67.6% | inhibition at 100 µM (J774 [3]): 89.7% | inhibition at 100 µM (J774 [4]): 25% | inhibition at 10 µM (J774 [5]): 25.4% | inhibition at 10 µM (J774 [6]): 25.3% | inhibition at 10 µM (J774 [7]): 25.3% | Activity (J774 [8]): Non-toxic | inhibition at 100 µM (J774 [9]): 88.9%

Cc1c(C)c2ccc(O)cc2oc1=O
inhibition at 10 µM (J774 [1]): -57.7% | inhibition at 100 µM (J774 [2]): 88.9% | inhibition at 100 µM (J774 [3]): 85.5% | inhibition at 100 µM (J774 [4]): 3.7% | inhibition at 10 µM (J774 [5]): 16.7% | inhibition at 10 µM (J774 [6]): 37.6% | inhibition at 10 µM (J774 [7]): 28.6% | inhibition [11]: 65% | Activity (J774 [8]): Non-toxic | inhibition at 100 µM (J774 [9]): 85.7% | inhibition (INH) (J774 [12]): 50%

CCCc1cc(=O)oc2c(OC)c(O)ccc12
inhibition at 10 µM (J774 [1]): -38.9% | inhibition at 100 µM (J774 [2]): 83.7% | inhibition at 100 µM (J774 [3]): 74.6% | inhibition at 100 µM (J774 [4]): 8.6% | inhibition at 10 µM (J774 [5]): 11% | inhibition at 10 µM (J774 [6]): 57% | inhibition at 10 µM (J774 [7]): 13.4% | Activity (J774 [8]): Non-toxic | inhibition at 100 µM (J774 [9]): 73.4%

O=c1ccc2ccc(O)cc2o1 [UMBELLIFERONE]
inhibition at 10 µM (J774 [1]): -17.2% | inhibition at 100 µM (J774 [2]): 64.4% | inhibition at 100 µM (J774 [3]): 47.2% | inhibition at 100 µM (J774 [4]): -20.4% | inhibition at 10 µM (J774 [5]): 3.2% | inhibition at 10 µM (J774 [6]): 5.5% | inhibition at 10 µM (J774 [7]): 10% | Activity (J774 [8]): Non-toxic | inhibition at 100 µM (J774 [9]): 34.1%

Cc1cc(=O)oc2c(C)c(O)ccc12
inhibition at 10 µM (J774 [1]): 2.3% | inhibition at 100 µM (J774 [2]): 65.7% | inhibition at 100 µM (J774 [3]): 61.4% | inhibition at 100 µM (J774 [4]): 7.8% | inhibition at 10 µM (J774 [5]): 17.5% | inhibition at 10 µM (J774 [6]): 17.3% | inhibition at 10 µM (J774 [7]): 20.1% | Activity (J774 [8]): Non-toxic | inhibition at 100 µM (J774 [9]): 82.8%

COc1c(O)ccc2c(C)c(F)c(=O)oc12
inhibition at 10 µM (J774 [1]): -15.4% | inhibition at 100 µM (J774 [2]): 50.2% | inhibition at 100 µM (J774 [3]): 86.2% | inhibition at 100 µM (J774 [4]): -36.8% | inhibition at 10 µM (J774 [5]): 10.7% | inhibition at 10 µM (J774 [6]): 15.8% | inhibition at 10 µM (J774 [7]): 2.7% | Activity (J774 [8]): Non-toxic | inhibition at 100 µM (J774 [9]): 14.8%

O=c1cc(-c2ccccc2)c2ccc(O)cc2o1
inhibition at 10 µM (J774 [1]): -47.1% | inhibition at 100 µM (J774 [2]): 85% | inhibition at 100 µM (J774 [3]): 93% | inhibition at 100 µM (J774 [4]): -0.4% | inhibition at 10 µM (J774 [6]): 54.8% | inhibition at 10 µM (J774 [7]): 46.5% | Activity (J774 [8]): Non-toxic | inhibition at 100 µM (J774 [9]): 95.7%

CCc1c(C)c2ccc(O)cc2oc1=O
inhibition at 10 µM (J774 [1]): -29.9% | inhibition at 100 µM (J774 [2]): 92.3% | inhibition at 100 µM (J774 [3]): 91% | inhibition at 100 µM (J774 [4]): -73.2% | inhibition at 10 µM (J774 [5]): 27.9% | inhibition at 10 µM (J774 [6]): 43.3% | inhibition at 10 µM (J774 [7]): 7.5% | inhibition [11]: 65% | Activity (J774 [8]): Non-toxic | inhibition (INH) (J774 [12]): 50%

Cc1c(F)c(=O)oc2cc(O)ccc12
inhibition at 10 µM (J774 [1]): -2.2% | inhibition at 100 µM (J774 [2]): 62.8% | inhibition at 100 µM (J774 [3]): 53% | inhibition at 100 µM (J774 [4]): -25.1% | inhibition at 10 µM (J774 [5]): 21.2% | inhibition at 10 µM (J774 [6]): 7.4% | inhibition at 10 µM (J774 [7]): 46.5% | Activity (J774 [8]): Non-toxic | inhibition at 100 µM (J774 [9]): 38.1%

— ChEMBL document CHEMBL1817608, “Synthesis and anti-inflammatory effects of a series of novel 7-hydroxycoumarin derivatives” (Eur J Med Chem, 2011)
